CHO parental Ca – counter-screen for OX1R antagonists: effect in parental CHO cells; 330,000 compounds, 0.63% hits; parental CHO-K1, ATP-induced calcium, Fluo-8 fluorescence; AID 463079; inhibition, % at 5.6 µM;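 active = inhibition above that plate's mean sample inhibition plus 3 SD, cut at about 26% in these data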;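 also: 0% = ATP-challenged DMSO wells and 100% = DMSO wells without ATP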
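Assay system – parental CHO cells · Reagent – ATP stimulus · Detection – intracellular calcium via Fluo-8 no-wash fluorescent dye · Evaluation – percent inhibition of ATP-evoked calcium rise, normalized to controls · Controls – ATP wells versus no-ATP DMSO wells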
TAAR1 antag – antagonists of human TAAR1 | Q96RJ0 | CHO RD-HGA16 TAAR1, Fluo-8 calcium fluorescence, antagonist | inhibition, % at 3 µM | 360,000 compounds, 1.5% hits | AID 624466;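 active = inhibition above a per-plate cutoff, the mean inhibition of test compounds on that plate plus 3 SD, cut at about 49% in these data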;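 also: 0% = DMSO plus EC80 beta-PEA response and 100% = DMSO alone without agonist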
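Assay system: CHO-derived RD-HGA16 cells stably expressing human TAAR1 plus Gα16. Timing: 140 s kinetic read after compound, 140 s after agonist. Technique: kinetic Fluo-8 calcium fluorescence measurement. Measure: % inhibition of agonist calcium response.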
TAAR1 ag – human TAAR1 agonism; Q96RJ0; activation, % at 3 µM; CHO RD-HGA16 TAAR1, Fluo-8 calcium fluorescence; vehicle wells 0%, saturating PEA agonist 100%; 360,000 compounds, 0.99% hits;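 active = activation above the mean activation of all test compounds in the run plus 3 SD, cut at about 38% in these data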
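Assay system – CHO-derived RD-HGA16 cells with stable Gα16 and human TAAR1 · Compound dosing – one-point dosing at 3 µM (nominal) · Incubation – 17-24 h seeding, 75 min 37 °C dye, 30 min RT · Measured by – kinetic Fluo-8 calcium fluorescence · Control set – DMSO vehicle as 0%, PEA at EC100 as 100% · Repeats – single well for each compound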
GPR7 antagonist – blocks human GPR7 receptor signaling | P48145 | GPR7-expressing cells, fluorescence antagonist assay | inhibition, % at 4.4 µM | 290,000 compounds, 1.1% hits | AID 1861; in the data active = inhibition above about 16%, passing the limit was not always enough;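 also: cells stimulated with the agonist NPW; 0% = agonist with vehicle and 100% = vehicle without agonist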
OX1R antag-1 – human HCRTR1 antagonism; O43613; CHO/OX1R cells, Fluo-8 calcium fluorescence, orexin A; inhibition, % at 5 µM; 330,000 compounds, 0.43% hits;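 active = inhibition above its plate's threshold, mean inhibition of all tested compounds on the plate plus 3 SD, cut at about 37% in these data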;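 also: 0% = orexin A challenge wells and 100% = SB-334867-A antagonist wells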
Target sequence (O43613 whole entry, looked up): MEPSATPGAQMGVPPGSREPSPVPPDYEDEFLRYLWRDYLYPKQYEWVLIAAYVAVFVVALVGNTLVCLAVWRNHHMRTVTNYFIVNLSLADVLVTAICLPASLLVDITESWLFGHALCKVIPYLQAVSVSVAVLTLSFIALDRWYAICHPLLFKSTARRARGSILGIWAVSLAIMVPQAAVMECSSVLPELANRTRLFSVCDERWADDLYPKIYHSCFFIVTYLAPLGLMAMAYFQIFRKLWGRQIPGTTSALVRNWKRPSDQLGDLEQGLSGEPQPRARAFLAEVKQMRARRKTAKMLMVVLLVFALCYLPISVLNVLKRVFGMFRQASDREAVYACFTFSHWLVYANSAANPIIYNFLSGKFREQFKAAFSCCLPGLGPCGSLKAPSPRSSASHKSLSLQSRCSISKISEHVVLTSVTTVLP
OX1R antag-2 – OX1R (human) antagonism | OX1R-expressing cells, FRET antagonist read-out | inhibition, % at 6.6 µM | 330,000 compounds, 1.8% hits; in the data active = inhibition mostly above about 38%, no sharp cut-off; inactive = mostly below about 40%;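 also: 0% = agonist challenge alone and 100% = reference antagonist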
An asterisk follows results filed as active; x = no result given. Rows were chosen to be rich in hits. Some 4.6% of all compounds tested hit in one or more screens of this group.

SMILES	CHO parental Ca	TAAR1 antag	TAAR1 ag	GPR7 antagonist	OX1R antag-1	OX1R antag-2
C=CC[C@@H](Cc1ccc(F)cc1)C(=O)OC[C@@H]1CCCN1C(=O)[C@H](CC=C)CC(=O)NCCO	-27.1	-4.2	14.3	x	-8.3	11.7
CC(=O)N1CCOc2ccc(S(=O)(=O)Nc3cccc(C)c3)cc21	-12.3	-7.7	4.1	0.5	-19.1	9.5
O=C(COC(=O)CCc1c[nH]c2ccccc12)NCCc1ccccc1	-5.7	20.8	11.5	x	-0.1	10.2
Cc1ccc(CNCc2cc(Cl)ccc2O)cc1	-19.3	7.6	38.2*	x	-5.3	19.5
Cc1ccc(-c2nc3ccc([N+](=O)[O-])cc3[nH]2)cc1	-11.1	-0.4	14.1	53.5*	-5.6	48.3
CCOC(=O)c1oc2ccccc2c1NC(=O)c1cccc(OC)c1	-32.7	-10.1	4.5	-17.1	-51.9	8.8
COc1ccc(/C=C/C(=O)Nc2ccccc2C(N)=O)cc1S(=O)(=O)N1CCOCC1	x	21.6	3.7	x	x	x
O=C(O)C1(c2ccccc2)CCC(Nc2ccccc2)C1 (stereo unspecified)	17.1	-24.7	4.5	-8.9	-4.8	9.6
Cc1ccc([C@H]2C[C@H](O)[C@@H](n3cc(C4CC4)nn3)CN2Cc2cccs2)cc1	x	41.4	41.3*	x	x	x
CCOc1ncccc1C(=O)Nc1ccc(C)c(S(=O)(=O)N2CCCCCC2)c1	34.4*	39.5	3.6	x	54.9*	4.0
COc1ccc(NC(=O)CSc2nnc3ccc(-c4cccnc4)nn23)cc1	-15.5	-9.9	0.1	x	-16.0	63.2*
CCOCCCNC(=O)C1(O)c2cc(Br)ccc2NC(=O)N1c1cccc(OC)c1 (stereo unspecified)	0.4	-0.4	5.0	2.5	-11.9	5.5
C=Cc1ccc(Cn2nc(-c3ccccc3)ccc2=O)cc1	49.9*	6.8	0.2	22.4	-3.4	7.2
O=C(Nc1ccccc1)C1CCCN1S(=O)(=O)c1ccc(Br)cc1 (stereo unspecified)	-11.9	-29.8	-0.3	-13.6	16.5	64.0*
COc1cccc(NC(=O)C2CCCN(S(=O)(=O)c3cccc4cccnc34)C2)c1 (stereo unspecified)	-7.7	19.7	5.2	-3.7	15.3	55.1*
Cc1cccc(NC(=O)c2ccc([N+](=O)[O-])s2)n1	12.3	-6.3	0.6	-10.2	-3.5	36.4*
COc1cc(CCC(=O)Nc2ccc(C)c(S(=O)(=O)N3CCCCCC3)c2)cc(OC)c1OC	-8.2	50.1*	14.6	x	25.1	14.8
O=c1c2ccccc2sn1-c1ccc(S(=O)(=O)N2CCCCC2)cc1	0.3	-0.1	4.0	2.8	-1.9	0.9
O=c1[nH]c(-c2ccc(-c3cccc(Cl)c3)o2)nc2ccccc12	-6.2	22.0	7.8	x	1.1	13.7
Clc1cccc(Cl)c1/C=N\Nc1nccs1	-6.1	-5.1	5.3	-5.8	-26.4	20.8
O=C(/C=C/c1cccc(F)c1)OCC(=O)N1CCc2ccccc21	-8.6	48.6*	19.8	x	12.0	1.0
C=CCOc1ccc(/C=C/C(=O)OCC(=O)NC2CCCCCCC2)cc1	-5.6	-5.9	-0.2	1.0	-13.5	-26.6
CCOC(=O)c1c(-c2ccc(OC)cc2)nc2nonc2c1N	-7.4	-1.5	2.2	5.7	-1.5	26.7
O=C(Nc1ccc(F)cc1)Nc1ccc2c(c1)CCC2	39.0*	19.4	1.5	-9.6	6.9	10.1
Cc1nc2ccc3[nH]snc3c2n1	4.1	-1.2	5.9	-0.4	5.0	51.9*
O=C(NNc1ccccc1[N+](=O)[O-])Nc1ccccc1	-3.9	x	x	-0.5	-19.7	12.9
CC1(C)CC(=O)C2=C(C1)N=C1c3ccccc3C(=O)C1C2c1ccc(Cl)cc1 (stereo unspecified)	-18.2	24.3	27.8	-9.7	19.0	95.6*
CCc1[nH]nc(C(=O)N2CCCC(C(=O)c3cccc(C(F)(F)F)c3)C2)c1C (stereo unspecified)	-0.8	0.5	3.2	-6.9	-29.0	29.7
COc1ccc(-c2oc3ncn(CCN4CCOCC4)c(=N)c3c2-c2ccc(OC)cc2)cc1	-16.4	8.2	2.8	1.3	-15.9	38.2*
